This is an account of results in ChEMBL document CHEMBL1126751, “Studies on quinazolines. 5. 2,3-dihydroimidazo[1,2-c]quinazoline derivatives: a novel class of potent and selective alpha 1-adrenoceptor antagonists and antihypertensive agents” (J Med Chem, 1993).

Assay [1] concerns Rattus norvegicus. In words: Blood pressure lowering activity in spontaneously hypertensive rats (SHR) after 1 hour of administration (iv) of dose of 0.5 mg/kg. The format is functional.
Assay [2] has as its system Rattus norvegicus. In words: Inhibitory concentration against 5-HT in conscious spontaneously […] rats (SHR). The format is functional, organism-based.
For assay [3], the target named is T1, Adrenergic receptor alpha-1 (Rattus norvegicus, UniProt P15823+P23944+P43140).
T1 sequence (P15823 whole entry): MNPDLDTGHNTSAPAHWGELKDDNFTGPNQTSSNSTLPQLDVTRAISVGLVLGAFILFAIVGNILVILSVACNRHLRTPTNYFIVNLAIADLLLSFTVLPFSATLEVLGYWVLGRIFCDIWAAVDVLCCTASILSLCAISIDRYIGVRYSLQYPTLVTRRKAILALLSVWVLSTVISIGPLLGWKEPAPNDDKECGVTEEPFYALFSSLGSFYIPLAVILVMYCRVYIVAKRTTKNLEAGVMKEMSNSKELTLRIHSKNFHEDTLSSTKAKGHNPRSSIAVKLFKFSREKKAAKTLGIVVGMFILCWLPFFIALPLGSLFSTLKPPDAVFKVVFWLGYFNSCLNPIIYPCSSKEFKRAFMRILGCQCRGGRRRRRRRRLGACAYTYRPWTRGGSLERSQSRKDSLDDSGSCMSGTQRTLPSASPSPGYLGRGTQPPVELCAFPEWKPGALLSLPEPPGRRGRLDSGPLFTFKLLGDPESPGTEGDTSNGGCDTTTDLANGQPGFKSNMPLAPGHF
T1 sequence (P23944 whole entry): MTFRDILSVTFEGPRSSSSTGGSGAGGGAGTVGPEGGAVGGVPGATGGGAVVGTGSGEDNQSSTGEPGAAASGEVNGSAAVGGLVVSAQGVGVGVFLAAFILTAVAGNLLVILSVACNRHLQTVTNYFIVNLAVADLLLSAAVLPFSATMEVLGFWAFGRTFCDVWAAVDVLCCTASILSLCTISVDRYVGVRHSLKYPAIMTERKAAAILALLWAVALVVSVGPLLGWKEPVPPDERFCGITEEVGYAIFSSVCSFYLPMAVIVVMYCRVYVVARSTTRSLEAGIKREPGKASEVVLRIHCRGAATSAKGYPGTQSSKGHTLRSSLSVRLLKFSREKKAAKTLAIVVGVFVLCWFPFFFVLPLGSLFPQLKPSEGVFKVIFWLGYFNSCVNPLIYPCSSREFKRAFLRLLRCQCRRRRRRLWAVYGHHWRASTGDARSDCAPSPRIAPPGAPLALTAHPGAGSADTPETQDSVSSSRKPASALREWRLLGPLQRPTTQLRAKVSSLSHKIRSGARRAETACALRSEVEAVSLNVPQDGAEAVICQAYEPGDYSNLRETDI
T1 sequence (P43140 whole entry): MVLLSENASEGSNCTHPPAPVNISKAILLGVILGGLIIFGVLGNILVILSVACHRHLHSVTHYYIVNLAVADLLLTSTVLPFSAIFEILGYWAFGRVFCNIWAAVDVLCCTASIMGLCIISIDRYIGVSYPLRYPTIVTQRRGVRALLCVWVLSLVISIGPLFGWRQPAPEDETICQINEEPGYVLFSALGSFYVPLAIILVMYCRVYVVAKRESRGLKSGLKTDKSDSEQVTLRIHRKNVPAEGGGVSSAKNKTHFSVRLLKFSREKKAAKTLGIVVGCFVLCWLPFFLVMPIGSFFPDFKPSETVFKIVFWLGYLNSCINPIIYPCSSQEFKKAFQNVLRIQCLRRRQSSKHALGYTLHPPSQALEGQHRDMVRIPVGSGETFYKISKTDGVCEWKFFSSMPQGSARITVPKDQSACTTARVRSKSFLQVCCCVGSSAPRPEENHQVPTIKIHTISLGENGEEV
In words: Alpha-1-antagonistic activity against phenylephrine in rat aorta. The format is functional, tissue-based.

The target of assay [4] is T1, Adrenergic receptor alpha-1. In words: Binding affinity against alpha-1 adrenergic receptor by measuring displacement of [3H]prazosin from rat brain cortex membranes (in vitro). Type of assay: cell membranes, Membrane. (In general: Displacement assays read how much labelled ligand stays bound in the presence of the test substance.)
Assay [5] relates to Rattus norvegicus. In words: Inhibitory concentration against phenylephrine in conscious spontaneously […] rats (SHR). The format is functional, organism-based.
Assay [6] deals with Rattus norvegicus. In words: Blood pressure lowering activity in spontaneously hypertensive rats (SHR) after 6 hours of administration (iv) of dose of 0.5 mg/kg. The format is functional.
The subject of assay [7] is Rattus norvegicus. Briefly: Blood pressure lowering activity in spontaneously hypertensive rats (SHR) after 6 hours of administration (iv) of dose of 0.25 mg/kg. The format is functional. In a few lines:
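Anesthetized spontaneously hypertensive rats of either sex, 250–300 g (pentobarbital sodium 40–50 mg/kg ip). Compound given iv via cannulated femoral vein. Arterial pressure recorded via right femoral artery cannula with pressure transducer, body temperature held at 37.5 °C. Value is maximum change in mean blood pressure (mmHg) at the time point. Groups of four to six animals.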

The test system of assay [8] is Rattus norvegicus. In words: Blood pressure lowering activity in spontaneously hypertensive rats (SHR) after 1 hour of administration (iv) of dose of 1.0 mg/kg. The format is functional.
The target in assay [9] is T2, Adrenergic receptor alpha-2 (Rattus norvegicus, UniProt P22086+P19328+P22909).
T2 sequence (P22086 whole entry): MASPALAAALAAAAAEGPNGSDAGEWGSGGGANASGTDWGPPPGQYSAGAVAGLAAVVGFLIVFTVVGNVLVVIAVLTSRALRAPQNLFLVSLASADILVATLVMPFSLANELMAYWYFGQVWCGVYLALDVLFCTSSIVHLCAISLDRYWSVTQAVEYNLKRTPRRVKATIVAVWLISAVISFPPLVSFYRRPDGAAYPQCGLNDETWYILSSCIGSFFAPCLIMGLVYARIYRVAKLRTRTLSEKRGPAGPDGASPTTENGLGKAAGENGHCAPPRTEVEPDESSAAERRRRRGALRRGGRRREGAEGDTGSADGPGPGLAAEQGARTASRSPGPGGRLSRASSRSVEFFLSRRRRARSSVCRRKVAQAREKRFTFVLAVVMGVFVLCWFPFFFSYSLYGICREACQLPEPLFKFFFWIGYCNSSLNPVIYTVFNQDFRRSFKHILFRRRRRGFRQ
T2 sequence (P19328 whole entry): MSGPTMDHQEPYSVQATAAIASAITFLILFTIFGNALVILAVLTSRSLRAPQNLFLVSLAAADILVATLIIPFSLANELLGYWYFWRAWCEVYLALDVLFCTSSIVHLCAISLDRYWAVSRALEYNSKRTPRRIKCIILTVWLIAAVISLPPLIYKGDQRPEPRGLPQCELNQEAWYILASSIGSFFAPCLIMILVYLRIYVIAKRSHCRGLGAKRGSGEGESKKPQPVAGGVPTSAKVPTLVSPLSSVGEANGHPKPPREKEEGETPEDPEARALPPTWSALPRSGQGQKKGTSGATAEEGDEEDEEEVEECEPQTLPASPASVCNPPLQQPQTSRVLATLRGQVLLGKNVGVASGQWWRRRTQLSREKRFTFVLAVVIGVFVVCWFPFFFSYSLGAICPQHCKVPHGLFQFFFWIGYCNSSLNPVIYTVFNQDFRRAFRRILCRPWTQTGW
T2 sequence (P22909 whole entry): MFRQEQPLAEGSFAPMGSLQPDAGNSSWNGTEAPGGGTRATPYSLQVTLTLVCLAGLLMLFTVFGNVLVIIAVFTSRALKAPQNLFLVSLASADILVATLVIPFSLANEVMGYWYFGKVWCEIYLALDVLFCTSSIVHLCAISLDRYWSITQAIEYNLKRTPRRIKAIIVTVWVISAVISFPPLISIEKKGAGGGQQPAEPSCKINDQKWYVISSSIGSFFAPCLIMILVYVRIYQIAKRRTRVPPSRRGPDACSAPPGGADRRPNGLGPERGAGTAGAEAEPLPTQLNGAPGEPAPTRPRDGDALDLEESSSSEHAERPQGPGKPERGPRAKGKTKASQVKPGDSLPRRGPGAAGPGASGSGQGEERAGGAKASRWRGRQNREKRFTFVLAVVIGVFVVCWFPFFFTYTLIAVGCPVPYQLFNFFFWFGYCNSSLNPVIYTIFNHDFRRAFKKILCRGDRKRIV
Briefly: Binding affinity against alpha-2 adrenergic receptor by measuring displacement of [3H]clonidine from rat brain cortex membranes (in vitro). The format is cell membranes, Membrane.

Assay [10] concerns Rattus norvegicus. In words: Blood pressure lowering activity in spontaneously hypertensive rats (SHR) after 6 hours of administration (iv) of dose of 1.0 mg/kg. The format is functional.
Assay [11] relates to Rattus norvegicus. In words: Blood pressure lowering activity in spontaneously hypertensive rats (SHR) after 6 hours of administration (iv) of dose of 1.0 mg/kg […]. Type of assay: functional.
The test system of assay [12] is Rattus norvegicus. In words: Blood pressure lowering activity in spontaneously hypertensive rats (SHR) after 1 hour of administration (iv) of dose of 1.0 mg/kg […]. The format is functional.
Assay [13] relates to Rattus norvegicus. Briefly: Blood pressure lowering in spontaneously hypertensive rats (SHR) after 1 hour of administration (iv) of dose of 4.0 mg/kg […]. The format is functional.
In assay [14] the test system is Rattus norvegicus. In words: Blood pressure lowering activity in spontaneously hypertensive rats (SHR) after 6 hours of administration (iv) of dose of 0.5 mg/kg […]. Type of assay: functional.
The target of assay [15] is T1, Adrenergic receptor alpha-1. Briefly: Alpha-1 antagonistic activity against phenylephrine in rat aorta. Type of assay: functional, tissue-based.
Assay [16] concerns Rattus norvegicus. In words: Blood pressure lowering activity in spontaneously hypertensive rats (SHR) after 1 hour of administration (iv) of dose of 0.5 mg/kg […]. Type of assay: functional.

SMILES strings stand for the structures. Some results are limits rather than exact numbers.

Regarding `O=C1Nc2ccccc2C2=NC(CN3CCN(c4ccccc4)CC3)CN12` (stereo unspecified), the MBP was -49.3 mmHg in the assay with Rattus norvegicus [1]; -32.5 mmHg with Rattus norvegicus [6]; -8.75 mmHg with Rattus norvegicus [7]; -57.5 mmHg with Rattus norvegicus [8]; -44.5 mmHg in the assay with Rattus norvegicus [10]. Moreover, the IC50 in the assay with Rattus norvegicus [2] was determined as 0.36 nM; in the assay with Rattus norvegicus [5], 0.44 nM. This molecule also returned a pA2 in [3] of 9.82. The values for the Ki in [4] and in [9] were 2.01 nM and 3860 nM, respectively.

In assay [4], `CN1C(=O)N2C(=NCC2CN2CCN(c3ccccc3)CC2)c2ccccc21` (stereo unspecified) came in with a Ki of 15 nM. In addition, the results for the MBP in the assay on Rattus norvegicus [11] and in the assay on Rattus norvegicus [12] were -20 mmHg and -23.3 mmHg, respectively.

In turn, `O=C1Nc2ccccc2C2=NC(CN3CCN(Cc4ccccc4)CC3)CN12` (stereo unspecified) displayed an MBP with Rattus norvegicus [13] of -43.7 mmHg. Besides, the Ki is on record as 850 nM in assay [4] and over 10000 nM in [9].

With `COc1ccccc1N1CCN(CCn2c(=O)[nH]c3ccccc3c2=O)CC1`, the MBP is -31.7 mmHg in the assay with Rattus norvegicus [14] and -33.9 mmHg in the assay with Rattus norvegicus [16]. The Ki amounted to 0.25 nM in assay [4] and 1599 nM in assay [9]. Moreover, the pA2 in assay [15] was 9.63.

The term IC50 denotes the concentration needed to halve the response being measured. The pA2 is the negative logarithm of the molar antagonist concentration that doubles the agonist concentration needed for the same response. A low value points to lower antagonist potency. By Ki is commonly meant the equilibrium dissociation constant of an inhibitor or competing ligand from its target. A low value points to a stronger hold on the target.
